Source: PubChem BioAssay
The list is not random: actives were taken first. Their share in the collection is about 1.7%.
CAL PDZ FP-1: untagged CAL PDZ binding inhibitors, primary screen, biochemical, fluorescence polarization, HTS; Golgi-associated PDZ and coiled-coil motif-containing protein (Homo sapiens), Q9HD26; purified CAL PDZ, TMR-peptide fluorescence polarization, 1 h; inhibition, % at 24.9 µM; actives 0.92% (n = 300,000);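 active = mean inhibition of at least 30% with at least half of replicates also reaching 30%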;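 note: 0% = DMSO neutral control and 100% = excess unlabeled competitor peptide PRC23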
APOBEC3G inh: APOBEC3G DNA deaminase inhibitors, primary screen, biochemical, fluorescence, single-stranded DNA substrate, uHTS. recombinant A3G, ssDNA deamination FAM/TAMRA fluorescence. AID 493012, 2011. inhibition, % at 20 µM. actives 0.28% (n = 330,000);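 active = inhibition of at least 40% at 20 µM, with no more than 30% in the related APOBEC3A deaminase screen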;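 note: plate controls were DMSO wells with A3G for no effect and wells lacking A3G enzyme for full effect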
Target sequence (Q9HC16 whole entry, looked up): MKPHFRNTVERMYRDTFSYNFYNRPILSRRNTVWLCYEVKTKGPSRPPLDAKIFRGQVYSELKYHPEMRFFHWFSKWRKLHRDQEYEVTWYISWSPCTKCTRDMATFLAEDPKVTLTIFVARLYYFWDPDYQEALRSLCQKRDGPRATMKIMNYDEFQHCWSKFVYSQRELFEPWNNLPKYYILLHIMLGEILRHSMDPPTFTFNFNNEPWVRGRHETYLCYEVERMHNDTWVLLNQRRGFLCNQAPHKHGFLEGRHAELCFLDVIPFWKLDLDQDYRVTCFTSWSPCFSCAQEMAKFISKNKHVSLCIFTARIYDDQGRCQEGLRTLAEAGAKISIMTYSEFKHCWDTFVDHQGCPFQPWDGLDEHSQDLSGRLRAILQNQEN
LANA DNA inh: inhibitors of KSHV C-LANA binding to DNA, primary screen, biochemical, fluorescence polarization, FAM-LBS DNA, MBP-C-LANA, single point; inhibition, % at 9 µM; actives 0.078% (n = 340,000); Kaposi's sarcoma herpesvirus LANA C-terminal domain (residues 932-1162) DNA binding; AID 504423, 2011;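 active = highest replicate inhibition at or above 60% at 9 µM, even if other replicates fall short; inactive = all replicates below 60% inhibition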;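 note: 0% = neutral control wells and 100% = 4 µM acridine orange control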
Keap1-Nrf2 PPI: Keap1-Nrf2 protein-protein interaction inhibitors, primary screen, biochemical, fluorescence polarization, single point; Kelch-like ECH-associated protein 1 (Homo sapiens), Q14145; Keap1 Kelch-Nrf2 peptide fluorescence polarization, 1536-well; inhibition, % at 9.4 µM; actives 0.15% (n = 340,000); AID 504523, 2011; in the data active = inhibition above about 12%;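 note: human Keap1 Kelch domain with fluorescein labeled Nrf2 9mer peptide probe; 0% = neutral control wells and 100% = peptide positive control; higher means more block of Keap1 binding to Nrf2 peptide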
APOBEC3A inh: APOBEC3A ssDNA deaminase inhibitors, primary screen, selectivity assay for APOBEC3G inhibitor project, biochemical, FAM/TAMRA oligo cleavage fluorescence; DNA dC->dU-editing enzyme APOBEC-3A (Homo sapiens), P31941; recombinant A3A, FAM/TAMRA ssDNA deamination fluorescence; inhibition, % at 20 µM; actives 0.41% (n = 330,000); AID 493011, 2011;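 active = at least 40% inhibition at 20 µM here, with at most 30% in a related deaminase screen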;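 note: plate controls were A3A with DMSO for no effect and wells lacking A3A enzyme for full effect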
Target sequence (P31941 whole entry, looked up): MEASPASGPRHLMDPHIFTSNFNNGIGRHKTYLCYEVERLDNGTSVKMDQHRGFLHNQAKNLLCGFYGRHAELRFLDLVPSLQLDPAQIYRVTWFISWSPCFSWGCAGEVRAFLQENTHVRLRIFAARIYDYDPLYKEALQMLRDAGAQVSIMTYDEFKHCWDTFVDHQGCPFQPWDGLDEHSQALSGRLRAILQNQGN
CAL PDZ FP-2: CAL PDZ peptide-binding inhibitors, primary screen, biochemical, fluorescence polarization, Cer-tagged CAL PDZ, HTS | inhibition, % at 20 µM | actives 0.02% (n = 330,000) | purified CAL PDZ, TMR-peptide fluorescence polarization, 1 h;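 active = highest replicate inhibition of at least 40%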;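 note: plate controls were DMSO neutral control wells for no effect and unlabeled competitor peptide control wells for full effect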
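System: purified tagged CAL PDZ domain construct (CerCALP). Schedule: 1 h incubation at room temperature before polarization reading. Medium: 25 mM sodium phosphate pH 7.4, 150 mM NaCl, TCEP, IgG, Thesit. Read-out: percent inhibition from loss of millipolarization. Measured by: FP readout, S and P plane fluorescence. Probe or stimulus: fluorescent TMR peptide probe.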
A3A conf: APOBEC3A deaminase inhibitors, retest, confirmation, selectivity assay for APOBEC3G inhibitor project, biochemical, single concentration, fluorescence readout. AID 493151, 2011. actives 63% (n = 1,400). inhibition, % at 20 µM. recombinant A3A, ssDNA deaminase UDG fluorescence assay. shares compounds with APOBEC3A inh;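 active = inhibition reaching a set limit, 80% of the first screen's cutoff, at 20 µM in any replicate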;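 note: plate controls were DMSO wells with A3A for no effect and wells lacking A3A enzyme for full effect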
UDG A3A counter: E. coli UDG inhibitors, confirmation, counter-screen for APOBEC3A inhibitor project, biochemical, single concentration, fluorescence, FAM/TAMRA oligo. AID 504714, 2011. UDG counterscreen, FAM/TAMRA uracil oligo fluorescence. shares compounds with APOBEC3A inh. inhibition, % at 20 µM. 1,000 tested, under 10 active; call rule not given here
Numbers without * were called inactive; x = not tested or not shown.

SMILES | CAL PDZ FP-1 | APOBEC3G inh | LANA DNA inh | Keap1-Nrf2 PPI | APOBEC3A inh | CAL PDZ FP-2 | A3A conf | UDG A3A counter
CC(Sc1nnc(-c2ccncc2)n1C)C(=O)NCC1CCCO1 (centres undefined) | -2 | -4 | 0 | -4 | -1 | 1 | x | x
CCCCN(C(=O)c1cnccn1)c1c(N)n(CCC)c(=O)[nH]c1=O | x | 20 | 2 | 1 | 45* | 0 | 46* | -2
CC(OC(=O)Cc1ccc(Br)cc1)C(=O)NC1CCCC1 (centres undefined) | x | 15 | 0 | -2 | 7 | -1 | x | x
CC[N+](CC)(CC)CCOc1ccc(/C=C/c2ccccc2)cc1 | -1 | 11 | -2 | -6 | 49* | -1 | 76* | -2
CC(=O)Nc1ccc(S(=O)(=O)/N=C2/NC(=O)/C(=C\c3ccco3)S2)cc1 | 7 | 14 | 39 | -1 | 60* | -1 | 32* | -5
N#Cc1ccc(NC(=S)Nc2ccccc2)cc1 | -2 | 0 | 0 | -8 | 44* | -1 | -7 | -4
CCCCn1c(N)c(N(CC(C)C)C(=O)COC(=O)c2ccccc2NCCO)c(=O)[nH]c1=O | -1 | 8 | 1 | -1 | 41* | -1 | 17 | x
C=CCOc1ccc(/C=C/C(=O)OCC(=O)NCC(=O)Nc2c(C)cc(C)cc2C)cc1 | 12 | -7 | -1 | 3 | -4 | 0 | x | x
O=C(CCCOc1ccccc1)N1CCN(S(=O)(=O)c2ccc(Cl)cc2)CC1 | 0 | 8 | 0 | 1 | 0 | -2 | x | x
COc1ccc2cc(C)c3nnc(SCC(=O)Nc4cc(OC)c(OC)cc4C(=O)O)n3c2c1 | -2 | -1 | 1 | 4 | 99* | 0 | 0 | 0
Cc1ccc(S(=O)(=O)N2CCOCC2)cc1C(=O)NC1CCN(Cc2ccccc2)CC1 | -3 | x | 1 | -3 | x | -1 | x | x
CC(C)(C)NC(=O)Cn1c(SCC(=O)NC2CCCC2)nc2ccccc21 | -3 | -10 | -1 | -8 | -2 | -4 | x | x
COc1ccc(-n2c(-c3ccc(C)cc3)n[nH]c2=S)cc1 | -2 | 27 | -1 | -5 | -4 | -1 | x | x
COC(=O)Cn1c(C)c(/C=C/c2cc[n+](C)cc2)c2ccccc21 | 3 | 31 | -29 | -86 | 80 | 0 | x | x
COC(=O)Cn1cc(/C=C/c2cc[n+](C)cc2)c2ccccc21 | 0 | 25 | -9 | -87 | 66* | 0 | 67* | 0
CCC(Sc1nnnn1C)C(=O)Nc1ccc(C(C)=O)cc1 (centres undefined) | -3 | 18 | 0 | -6 | 40* | -1 | 29 | x
COC(=O)c1ccc(NC(=O)C2CCN(C(=O)Nc3ccccc3)CC2)cc1 | -2 | 13 | 0 | -6 | 59* | 0 | 26 | x
Cc1cc(C(=O)NCc2ccc(C(=O)O)o2)c(C)o1 | 1 | 16 | 6 | -4 | 47* | x | 48* | 5
O=C(Nc1ccc(-n2cnnn2)cc1)c1cccc(S(=O)(=O)N2CCCC2)c1 | 18 | -2 | 0 | -1 | 0 | -2 | x | x
CCn1c(SCC(=O)NCCc2ccccc2)nnc1C(C)C | 1 | -6 | -1 | 4 | -3 | 0 | x | x
C[N+](C)(C)CCOC(=O)C1(c2ccccc2)CCCC1 | -4 | 16 | 0 | -4 | 60* | 2 | 76* | -2
Cc1ccccc1CSCC(=O)Nc1ccccc1Br | -4 | 16 | 0 | 0 | 72* | 0 | 11 | x
CC(C)C1Nc2ccc(C(=O)O)cc2C2C=CCC21 (centres undefined) | -5 | 28 | 24 | 2 | 40* | -2 | 42* | 6
Cn1c(=O)c2sccc2n2c(CCCC(=O)N3CCN(c4ccccn4)CC3)nnc12 | -3 | -8 | 0 | -7 | -6 | 0 | x | x
COc1cc(N)c(Cl)cc1C(=O)OCC(=O)N1CCCC1 | -4 | -6 | 0 | -5 | 6 | -4 | x | x
SMILES | CAL PDZ FP-1 | APOBEC3G inh | LANA DNA inh | Keap1-Nrf2 PPI | APOBEC3A inh | CAL PDZ FP-2 | A3A conf | UDG A3A counter
CCN(CC(=O)Nc1c(F)cccc1F)C(=O)c1cccc(-n2cccc2)c1 | -2 | 18 | 2 | -4 | 75* | -3 | 55* | -3
CC(O)/C=C/c1cccc[n+]1C (centres undefined) | -3 | 27 | 2 | 2 | 60* | 0 | 80* | 6
O=C(CCNC(=O)c1ccc([N+](=O)[O-])cc1)Nc1nccs1 | 6 | 13 | 1 | -4 | 47* | -3 | 2 | x
CC[N+](C)(CC)CC(=O)OCC1C(C)C=C(C)CC1C (centres undefined) | -1 | 22 | -1 | -2 | 73* | 1 | 82* | 3
CC(c1ccccc1)C1OCC(C[N+]2(C)CCCCC2)O1 (centres undefined) | -3 | 15 | 0 | 1 | 68* | -1 | 66* | 0
O=C(Cc1ccccc1)NN=Cc1ccccc1 | 1 | x | -4 | -2 | x | 0 | x | x
COC(=O)c1cc(=O)nc2sc(-c3cccs3)nn12 | -2 | -11 | 0 | -3 | 2 | x | x | x
CC(C)c1ccc(C(=O)CN2C(=O)NC3(CCc4ccccc43)C2=O)cc1 (centres undefined) | 2 | -5 | 7 | -2 | -1 | -2 | x | x
CC(C)OP(=O)(OC(C)C)/C(C=O)=N\Nc1ccc([N+](=O)[O-])cc1 | x | -6 | 0 | -2 | -1 | 0 | x | x
COc1cccc2c1OCC(CN1CCN(CCC(C)C)C(CCO)C1)=C2 (centres undefined) | 0 | 0 | 1 | -7 | 5 | -1 | x | x
